Measured values published in PubChem BioAssay.
Values without a mark were called inactive. Inconclusive results are not listed. The source made the active and inactive calls.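 How the source made its calls, unless noted: active means inhibition over a set limit, the all-compound mean plus 3 SD, in both replicate runs; inconclusive means over that limit in just one replicate run; inactive means at or under that limit in both runs.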

Key:
[1] = OD615 S. cerevisiae growth inhibition, permissive medium, pilot counter-assay, permissive growth control for S. cerevisiae lifespan shortening project (AID 705;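 active means growth inhibition above 25% in both replicates, a cutoff set 3 SD above the mean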); conditions: OD615, 24 h, at 10 µM, hits give high values
Summary of the method: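 Material: engineered DeaD yeast; compound dosing: one dose 10 µM, DMSO 0.25% final; measure: yeast growth inhibition indicated by reduced 24 h OD615; detection: OD615 turbidity read; incubation: cells pre-grown 4 h, then 24 h compound exposure, 30 °C humidified; medium: permissive synthetic complete medium with raffinose and galactose carbon sources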

[2] = Restrictive medium S. cerevisiae growth inhibition, OD615, pilot screen of yeast lifespan reduction project, restrictive growth control (AID 706;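 active means growth inhibition above a set limit, 3 SD over mean compound inhibition, in both replicates, cut at about 43% in these data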;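 further: modified DeaD lifespan yeast strain shifted to restrictive glucose medium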); conditions: OD615, 48 h, at 10 µM, hits give high values
Summary of the method: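 material = engineered S. cerevisiae DeaD strain | medium = glucose-based CSMM-D restrictive medium | times = 4 h pre-incubation, 48 h exposure at 30 °C | technique = OD615 absorbance reading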

[3] = viability gain of MRP-1-high H69AR cells under doxorubicin, pilot screen, MRP-1 activator project, CellTiter-Glo, duplicate (AID 807;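 active means viability increase at or above a cutoff of the median across tested compounds plus 3 SD, cut at about 8.5% in these data, passing the limit was not always enough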;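 further: compound pretreatment 18-22 h then 72 h combined with doxorubicin; 0% = doxorubicin alone and 100% = vehicle without doxorubicin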); conditions: H69AR viability with doxorubicin, CellTiter-Glo luminescence; at 10 µM; hits give high values
[4] = growth suppression of beta-catenin knockout HCT116, pilot screen, human colon tumor cells (AID 823;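 active means cell viability at or below a set limit in both duplicate runs, the limit being the all-compound median minus 4 SD, cut at about 23% in these data, passing the limit was not always enough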;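 further: 0% = wells killed by 20 µM Hyamine and 100% = untreated DMSO cell wells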); conditions: CellTiter-Glo, 60 h, at 10 µM, hits give low values
[5] = growth suppression of PTEN-deleted HCT116, pilot screen, cell-based, HCT116 clonal line, CellTiter-Glo (AID 824;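 active means viability at or below 27.92% in each of two runs, the all-compound median minus 4 SD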;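 further: 0% = 20 µM Hyamine control and 100% = vehicle cell control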); conditions: 60 h, at 10 µM, hits give low values
[6] = inhibitors of the yeast RAM network, pilot screen, dse1pr::URA3 reporter, 5-FOA selection (AID 869);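 further: 0% = DMSO wells with no growth and 100% = 10 µM 1-NA-PP1 with full growth; RAM network block rescues cells from 5-FOA so hits raise OD615 growth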; conditions: S. cerevisiae dse1pr::URA3 5-FOA growth, OD615, 2 d; at 10 µM; hits give high values; strain carries analog-sensitive mutant Cbk1 kinase
[7] = RAM signaling pathway blockade in yeast – S. cerevisiae, Pdr1DBD-CYC8 efflux-inhibited sensitized strain, primary screen (AID 1298;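 active means RAM network inhibition above 8.4% in each of two replicates, 3 SD over the compound average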;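 further: 0% = DMSO untreated cells without growth and 100% = 10 µM 1-NA-PP1 full growth; higher means more yeast growth rescued from 5-FOA killing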); conditions: S. cerevisiae cbk1-as DSE1-URA3 strain, 5-FOA growth OD615, 2 d; at 50 µM; hits give high values

Row | SMILES | growth inhibition [1] | growth inhibition [2] | viability increase [3] | viability [4] | viability [5] | inhibition [6] | RAM network inhibition [7]
1 | Cc1ccc(-c2nc(CS(=O)CC(=O)NC3CCC(C)CC3)c(C)o2)cc1 (centres undefined) | 2.73% | 11.8% | 1.29% | 84.8% | 94.8% | 0.76% | 2.42%
2 | Cc1cccc(N(C)c2cc(C)nc3ncnn23)c1 | 2.75% | 3.99% | -1.19% | 97.3% | 99.6% | 0.99% | 4.73%
3 | Cn1c(N)c(C(=O)COC(=O)Cc2ccsc2)c(=O)n(C)c1=O | -10.1% | -0.56% | -0.79% | 93.6% | 97.7% | 0.31% | -0.32%
4 | COc1ccc(N=C(N(C)C)P(=O)(N(C)C)N(C)C)cc1 | -5.46% | 0.105% | -1.44% | 103% | 98.4% | 0.22% | 6.63%
5 | O=C(NCN1CCc2ccccc2C1)c1cnccn1 | -18.3% | -15.1% | -3.49% | 96.3% | 96.6% | 3.92% | 5.24%
6 | COc1ccccc1N1CCN(c2cc(=O)n(-c3ccc(Cl)cc3)c(=O)[nH]2)CC1 | -5.8% | -7.77% | -2.22% | 84.4% | 77.7% | 1.07% | 7.55%
7 | COc1ccc(NS(=O)(=O)c2ccc3c(c2)oc(=O)n3C)c(OC)c1 | -16.1% | -28.2% | 0.13% | 104% | 91.5% | 1.07% | 9.99%
8 | O=C(Cn1cnc2c(cnn2-c2ccccc2)c1=O)NC1CCCC1 | 3.55% | -3.13% | 1.03% | 99.2% | 95.8% | 1.77% | 2.38%
9 | CC(CCc1ccco1)NC(=O)Cn1nc(Cc2ccncc2)c2ccccc2c1=O (centres undefined) | -0.065% | 3.82% | -4.14% | 89.4% | 92.7% | 2.26% | 1.95%
10 | O=C(Cn1cc2c(n1)CCCCC2)NCc1cccs1 | 0.86% | 0.58% | -1.84% | 100% | 87.7% | 0.935% | 1.69%
11 | Cc1ccccc1-n1c(=O)cc(N2CCCCCC2)[nH]c1=O | -4.08% | -0.93% | -2.23% | 99.9% | 98.1% | 2.07% | 6.58%
12 | CCSc1nc2ccccc2n1S(=O)(=O)c1ccccc1 | -13.9% | -20.8% | -0.8% | 101% | 100% | 0.395% | 1.37%
13 | COc1ccc(-c2noc(-c3ccccc3F)n2)cc1 | -9.92% | -12% | -3.21% | 86.6% | 83.1% | 0.965% | 4.28%
14 | CN(C)CCNc1nc2c(c(=O)[nH]c(=O)n2C)n1CCCc1ccccc1 | -14.9% | 4.34% | -1.16% | 93.1% | 93.9% | 2.04% | 0.47%
15 | COCCCNC(=O)Cn1nnc(-c2ccc(NC(=O)c3ccc(F)cc3)cc2)n1 | -9.11% | -28.5% | 0.73% | 99.7% | 96.8% | 0.705% | 4.54%
16 | COc1ccccc1Nc1nc2ccccc2n1C | -11.6% | -24.9% | 0.31% | 94.7% | 94.6% | 1.44% | 4.17%
17 | c1ccc(-c2csc3nnc(SCc4ccc5c(c4)OCO5)n23)cc1 | 22.1% | 64.5% (active) | -2.01% | 93.2% | 82.7% | 0.87% | 3.09%
18 | O=C(NCCOC(=O)c1ccncc1)c1ccccc1 | -0.685% | -1.32% | -0.4% | 99.2% | 99.7% | 1.27% | 3.05%
19 | CCCCOc1ccc(NC(=O)C2CC=CCC2C(=O)O)cc1 (centres undefined) | -5.44% | -26.4% | -2.19% | 81.9% | 79.5% | 0.51% | 0.37%
20 | O=C(Nc1ccccc1Cl)N1CCN(c2ccccn2)CC1 | -6.09% | -5.88% | -0.46% | 103% | 109% | 1.91% | 4.61%
21 | Clc1ccc(-n2ncc3c(NCC4CCCO4)ncnc32)cc1 (centres undefined) | -7.04% | -19.4% | -5.71% | 37.6% | 37.2% | 0.57% | 8.53%
22 | COc1ccc(C(C(=O)NC2CCCC2)N2CCc3ccccc32)cc1 (centres undefined) | -12.6% | -11.4% | -3.02% | 92.8% | 87.9% | 1.26% | 1.52%
23 | O=C(CCS(=O)(=O)c1ccccc1)Nc1nccs1 | -13.9% | -10.5% | -8.48% | 62.2% | 72.7% | 1.48% | 5.64%
24 | CC(=O)NCCc1nc2ccccc2n1Cc1ccccc1 | 1.21% | -2.44% | -2% | 106% | 98.8% | 1.33% | 3.58%

Row | SMILES | growth inhibition [1] | growth inhibition [2] | viability increase [3] | viability [4] | viability [5] | inhibition [6] | RAM network inhibition [7]
25 | CCOc1ccc(Nc2cc(C)nc3nc(C)nn23)cc1 | -10.9% | 5.96% | -3.11% | 110% | 93.9% | 0.67% | 2.62%
26 | CCCCOc1ccccc1C1C(C(=O)OC)=C(C)N(C)C(C)=C1C(=O)OC | -4.46% | -5.04% | -3.49% | 83.1% | 79.8% | 0.225% | 8.12%
27 | Nc1cccc(C(=O)Nc2ccc(N)cc2Cl)c1 | -18.5% | -7.93% | -0.9% | 103% | 106% | 2.42% | 2.91%
28 | COc1ccc(NC(=O)C2CCN(S(=O)(=O)c3cccnc3)CC2)cc1Cl | -8.66% | -13.1% | -3.56% | 97.3% | 100% | 1.77% | 2.55%
29 | COC(=O)CSc1ccc2nnc(-c3ccc(OC)c(OC)c3)n2n1 | -10.3% | -18.4% | -0.56% | 106% | 107% | -0.01% | 3.82%
30 | Cc1c(N=C2C(=O)Nc3ccccc32)c(=O)n(-c2ccccc2)n1C | -1.19% | 0.225% | -2.29% | 108% | 90.3% | 0.61% | 1.79%
31 | COC(=O)c1ccccc1NC(=O)c1c(O)c2c([nH]c1=O)CCCC2 | -23.1% | -12.7% | -5.62% | 88.3% | 93% | 1.71% | 1.65%
32 | Cc1nnc2ccc(N3CCN(C(=O)c4ccccc4)CC3)nn12 | -4.49% | 5.48% | 0.13% | 98.9% | 95.2% | 1.42% | 2.92%
33 | CSc1nnc(Cn2c(=O)sc3ccccc32)n1CCc1ccccc1 | 3.19% | 9.71% | -1.75% | 92.2% | 83.3% | 2.35% | 6.93%
34 | CC(Oc1ccccc1F)C(=O)NCCN1CCCCC1 (centres undefined) | -9.04% | -8.32% | -0.4% | 91.9% | 93.6% | 0.865% | 3.01%
35 | CCOc1ccc(-n2c(Cc3cc(=O)[nH]c(=O)[nH]3)nnc2SCc2cccnc2)cc1 | 2.83% | 5.83% | 1.08% | 107% | 105% | 1.84% | 0.84%
36 | CCC(Sc1ccc2nnc(-c3cccnc3)n2n1)C(=O)O (centres undefined) | -18.7% | -14.8% | -0.8% | 100% | 95.8% | 2.44% | 6.69%
37 | Cc1cc(NCc2ccc3c(c2)OCO3)n2nc(C)nc2n1 | -16.8% | -2% | -0.9% | 94.4% | 87.5% | 0.44% | -0.15%
38 | O=C1CC(N2CCN(C(c3ccccc3)c3ccccc3)CC2)C(=O)N1 (centres undefined) | -8.31% | -9.7% | -1.16% | 102% | 102% | 1.03% | 5.3%
39 | COc1cccc(C(=O)Nc2nnc(-c3cccs3)o2)c1 | -16.4% | -17% | -4.26% | 44.8% | 56.3% | 0.07% | 0.16%
40 | Cc1ccc(S(=O)(=O)N2CCN(C(=O)CSc3nnc(C)s3)C2)cc1 | -14.3% | -10.7% | -1.75% | 91.9% | 87.3% | 1.31% | -0.22%
41 | O=C(CN1CCOc2ccccc21)NC1CC1 | -8.82% | 8.71% | -3.71% | 88.1% | 98.8% | 1.16% | -0.26%
42 | CCNc1nc(NCC)nc(Oc2ccc(OCC)nn2)n1 | -15.2% | -14.6% | -0.87% | 88.1% | 92.2% | 2.82% | 4.95%
43 | CC1=C(C(=O)OCc2ccc3c(c2)OCO3)C(c2ccc(Cl)cc2)NC(=O)N1 (centres undefined) | -4.12% | -5.46% | -4.91% | 19.4% (active) | 22.3% (active) | 1.32% | 4.12%
44 | CCOC(=O)c1c(CC(C)C)csc1NC=O | -4.46% | -33.1% | -1.84% | 81.8% | 80.1% | 1.18% | 0.88%
45 | CC(C)CC(=O)Nc1ccc(C(=O)COc2ccc(-c3nnco3)cc2)cc1 | -0.165% | -0.795% | 0.84% | 88% | 87% | 0.965% | 2.46%
46 | CN(C)c1ccnc2sc(C(=O)NCc3ccccc3)c(N)c12 | -17.2% | 17.5% | -2.17% | 81.3% | 78.7% | 2.11% | 1.39%
47 | O=C(NCc1ccccc1)c1cc(S(=O)(=O)N2CCOCC2)ccc1F | -3.95% | -30.7% | 0.27% | 94.7% | 93% | 3.29% | 3.42%
